Data on one compound can be found in ChEMBL document CHEMBL1152901, “The synthesis and biological evaluation of para-substituted phenolic N-alkyl carbamates as endocannabinoid hydrolyzing enzyme inhibitors” (Eur J Med Chem, 2009).

The source made the active and inactive calls. The calls are words filed in the database; no cut-off is given here.

In assay [1] the target is T1, Fatty-acid amide hydrolase 1 (Rattus norvegicus) (UniProt P97612).
T1 sequence (whole entry): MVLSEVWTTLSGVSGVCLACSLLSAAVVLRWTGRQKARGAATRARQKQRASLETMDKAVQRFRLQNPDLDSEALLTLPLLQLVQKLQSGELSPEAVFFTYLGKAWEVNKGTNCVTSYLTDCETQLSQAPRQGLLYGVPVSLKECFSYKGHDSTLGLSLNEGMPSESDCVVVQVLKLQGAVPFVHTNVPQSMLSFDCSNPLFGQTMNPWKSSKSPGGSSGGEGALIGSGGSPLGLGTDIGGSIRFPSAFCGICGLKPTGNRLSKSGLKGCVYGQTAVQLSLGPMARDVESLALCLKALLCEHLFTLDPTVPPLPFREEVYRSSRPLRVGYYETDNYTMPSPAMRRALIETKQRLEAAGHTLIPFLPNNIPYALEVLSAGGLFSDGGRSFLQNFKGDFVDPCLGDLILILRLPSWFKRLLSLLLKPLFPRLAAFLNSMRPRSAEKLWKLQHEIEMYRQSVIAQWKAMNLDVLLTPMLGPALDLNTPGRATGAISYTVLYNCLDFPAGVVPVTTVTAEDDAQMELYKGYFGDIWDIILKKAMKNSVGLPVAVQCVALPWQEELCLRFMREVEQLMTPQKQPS
Nature of the assay: Irreversible inhibition of FAAH in Wistar rat brain homogenate at 246 nM by liquid scintillation counting. The assay is classed as tissue-based.

The target of assay [2] is T1, Fatty-acid amide hydrolase 1 (Rattus norvegicus). Description: Inhibition of FAAH-mediated uptake of [3H]anandamide in rat RBL2H3 cells. The assay is classed as cell-based. Particulars: RBL-2H3. An outline of the steps: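 RBL2H3 cells are preincubated 10 min at 37 °C with compound with or without URB597. [arachidonoyl-3H]AEA is then added at 100 nM and incubated a further 10 min at 37 °C. Wells without cells serve as a comparison. Data are means, n = 4, analysed by repeated-measures one-way ANOVA with Dunnett's test.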

For assay [3], the target named is T2, Fatty-acid amide hydrolase 1 (Rattus norvegicus, UniProt P97612).
T2 sequence (P97612 whole entry): T1 sequence (whole entry)
Description: Inhibition of FAAH-mediated hydrolysis of [3H]anandamide in rat RBL2H3 cells. The class given is cell-based, RBL-2H3. In a few lines: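 RBL2H3 cells are preincubated 10 min at 37 °C with compound with or without URB597. [ethanolamine-1-3H]AEA is then added at 100 nM and incubated a further 20 min at 37 °C, and hydrolysis is measured. Data are means, n = 5, analysed by repeated-measures one-way ANOVA with Dunnett's test.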

In assay [4] the target is T2, Fatty-acid amide hydrolase 1. Nature of the assay: Inhibition of FAAH in Wistar rat cerebral membrane by liquid scintillation counting. The assay is classed as cell membranes. An outline of the steps:
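Rat brain homogenate (10,000g supernatant from male Wistar forebrain, 8 weeks old), 18 µg protein, preincubated with inhibitor in DMSO (≤5% v/v) for 10 min at 37 °C in 0.1 M potassium phosphate pH 7.4 with 0.5% fatty-acid-free BSA. Then 2 µM AEA carrying [ethanolamine-1-3H]AEA is added for 10 min at 37 °C. The reaction is stopped with ethyl acetate and aqueous [3H]ethanolamine is counted. IC50 comes from a variable-slope sigmoidal fit, three experiments in duplicate; single-point values are the mean of two experiments in duplicate.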

Another assay deals with T3, Monoglyceride lipase (Rattus norvegicus, UniProt Q8R431).
T3 sequence (Q8R431 whole entry): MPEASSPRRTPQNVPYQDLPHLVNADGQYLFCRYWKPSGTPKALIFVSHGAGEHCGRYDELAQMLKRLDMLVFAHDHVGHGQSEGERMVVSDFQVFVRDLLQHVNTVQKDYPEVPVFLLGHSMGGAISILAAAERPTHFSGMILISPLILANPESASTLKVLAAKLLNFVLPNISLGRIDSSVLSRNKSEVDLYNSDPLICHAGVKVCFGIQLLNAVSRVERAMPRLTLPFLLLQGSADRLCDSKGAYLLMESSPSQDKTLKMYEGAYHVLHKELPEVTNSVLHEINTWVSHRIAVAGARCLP
Description: Inhibition of MGL in Wistar rat cerebral membrane by HPLC. The class given is cell membranes. An outline of the steps: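 Incubation is 90 min at 25 °C with 5 µg protein, 50 µM 2-AG, 100 mM NaCl and 5 mM MgCl2. The reaction is stopped with acidified acetonitrile (pH 3.0). 2-AG, 1(3)-AG and arachidonic acid are quantified by reversed-phase HPLC with UV at 211 nm. IC50 comes from a variable-slope fit, three experiments in duplicate; percentages are the mean of two in duplicate.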

On to `CCCCCCCCCCCCNC(=O)Oc1ccc(-c2csnn2)cc1`, for which the outcome in assay [1] and in assay [2] was Active. Besides, the IC50 (commonly the concentration that gives 50% inhibition) in assay [3] stood at 82 nM; in assay [4], 12 nM; against Monoglyceride lipase, 1900 nM.
